Measured values as given in ChEMBL document CHEMBL1136991, “Novel potent BRAF inhibitors: toward 1 nM compounds through optimization of the central phenyl ring” (J Med Chem, 2009).

Columns and labels:
[1] = molecular target: MAP kinase-activated protein kinase 2 (Homo sapiens) (UniProt P49137); assay: Inhibition of MAPKAP-K2 at 1 uM relative to control
[2] = molecular target: Proto-oncogene tyrosine-protein kinase Src (Homo sapiens) (UniProt P12931); assay: Inhibition of Src at 1 uM relative to control
Chain of Proto-oncogene tyrosine-protein kinase Src (Homo sapiens) (P12931 2-536 limits assumed): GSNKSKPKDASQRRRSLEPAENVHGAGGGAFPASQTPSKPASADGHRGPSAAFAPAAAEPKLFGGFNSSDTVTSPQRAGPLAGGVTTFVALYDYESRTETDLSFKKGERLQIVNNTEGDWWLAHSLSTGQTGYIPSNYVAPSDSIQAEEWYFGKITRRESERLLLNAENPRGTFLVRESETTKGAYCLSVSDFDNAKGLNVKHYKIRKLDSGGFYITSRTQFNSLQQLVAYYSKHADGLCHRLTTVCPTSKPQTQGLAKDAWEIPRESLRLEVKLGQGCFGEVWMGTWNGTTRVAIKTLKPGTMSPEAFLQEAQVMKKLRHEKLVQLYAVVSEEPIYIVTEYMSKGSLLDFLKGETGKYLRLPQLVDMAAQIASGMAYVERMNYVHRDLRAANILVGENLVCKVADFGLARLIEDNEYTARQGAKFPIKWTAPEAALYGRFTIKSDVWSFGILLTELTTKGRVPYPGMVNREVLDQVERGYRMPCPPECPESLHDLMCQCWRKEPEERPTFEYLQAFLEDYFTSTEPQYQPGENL

[3] = molecular target: Myosin light chain kinase, smooth muscle (Homo sapiens) (UniProt Q15746); assay: Inhibition of smooth muscle MLCK at 1 uM relative to control; assay type: tissue-based; settings: Muscle tissue
Chain of Myosin light chain kinase, smooth muscle (Homo sapiens) (Q15746 whole entry): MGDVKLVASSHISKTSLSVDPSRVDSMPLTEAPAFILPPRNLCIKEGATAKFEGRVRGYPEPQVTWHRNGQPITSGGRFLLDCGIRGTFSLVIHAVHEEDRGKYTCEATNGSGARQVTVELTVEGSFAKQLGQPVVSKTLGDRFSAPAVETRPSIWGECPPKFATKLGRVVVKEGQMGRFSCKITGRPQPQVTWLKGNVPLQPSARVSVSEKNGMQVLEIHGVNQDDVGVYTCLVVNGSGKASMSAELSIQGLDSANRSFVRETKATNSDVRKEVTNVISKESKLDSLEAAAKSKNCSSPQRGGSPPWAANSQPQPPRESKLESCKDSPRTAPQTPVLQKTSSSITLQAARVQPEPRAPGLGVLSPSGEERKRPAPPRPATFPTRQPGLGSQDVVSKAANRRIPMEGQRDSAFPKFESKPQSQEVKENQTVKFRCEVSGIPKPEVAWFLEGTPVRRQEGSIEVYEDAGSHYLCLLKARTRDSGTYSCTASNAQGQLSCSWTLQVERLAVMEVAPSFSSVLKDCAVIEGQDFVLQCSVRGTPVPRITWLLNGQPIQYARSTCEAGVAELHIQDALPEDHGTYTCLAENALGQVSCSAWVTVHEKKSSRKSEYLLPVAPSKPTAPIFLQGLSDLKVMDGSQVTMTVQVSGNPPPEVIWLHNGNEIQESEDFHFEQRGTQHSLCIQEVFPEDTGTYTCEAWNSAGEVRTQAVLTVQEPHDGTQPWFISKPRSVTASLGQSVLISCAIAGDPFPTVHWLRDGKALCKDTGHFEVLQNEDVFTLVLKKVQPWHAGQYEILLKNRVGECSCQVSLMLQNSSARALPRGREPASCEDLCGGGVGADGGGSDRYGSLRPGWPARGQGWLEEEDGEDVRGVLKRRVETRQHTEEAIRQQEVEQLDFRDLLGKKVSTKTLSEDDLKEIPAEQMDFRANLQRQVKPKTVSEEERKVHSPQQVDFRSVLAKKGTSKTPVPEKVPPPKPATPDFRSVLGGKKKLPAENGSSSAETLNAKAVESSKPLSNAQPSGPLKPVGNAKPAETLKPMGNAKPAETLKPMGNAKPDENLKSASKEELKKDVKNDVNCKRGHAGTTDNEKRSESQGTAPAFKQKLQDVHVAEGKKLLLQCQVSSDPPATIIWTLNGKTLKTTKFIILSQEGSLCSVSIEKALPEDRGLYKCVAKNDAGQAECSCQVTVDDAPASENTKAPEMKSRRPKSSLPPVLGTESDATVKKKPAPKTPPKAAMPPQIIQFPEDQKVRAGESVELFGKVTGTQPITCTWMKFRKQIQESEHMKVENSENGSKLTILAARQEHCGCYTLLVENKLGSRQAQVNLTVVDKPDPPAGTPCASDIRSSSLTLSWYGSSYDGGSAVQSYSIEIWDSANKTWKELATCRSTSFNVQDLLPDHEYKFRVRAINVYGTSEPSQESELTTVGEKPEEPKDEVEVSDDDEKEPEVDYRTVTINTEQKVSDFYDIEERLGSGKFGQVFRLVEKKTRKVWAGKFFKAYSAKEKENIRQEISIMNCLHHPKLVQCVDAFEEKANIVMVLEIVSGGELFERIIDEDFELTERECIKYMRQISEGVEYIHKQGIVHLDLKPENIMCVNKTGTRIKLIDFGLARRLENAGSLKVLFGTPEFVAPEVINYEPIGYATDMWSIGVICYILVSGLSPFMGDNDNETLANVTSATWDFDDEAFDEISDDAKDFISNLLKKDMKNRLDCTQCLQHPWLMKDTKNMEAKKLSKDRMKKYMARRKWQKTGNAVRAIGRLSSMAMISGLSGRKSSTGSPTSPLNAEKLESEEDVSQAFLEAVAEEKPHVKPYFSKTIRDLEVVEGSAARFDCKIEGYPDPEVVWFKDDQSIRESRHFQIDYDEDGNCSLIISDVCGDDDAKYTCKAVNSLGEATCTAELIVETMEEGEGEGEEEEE

[4] = molecular target: Homeodomain-interacting protein kinase 2 (Homo sapiens) (UniProt Q9H2X6); assay: Inhibition of HIPK2 at 1 uM relative to control
Chain of Homeodomain-interacting protein kinase 2 (Homo sapiens) (Q9H2X6 whole entry, looked up): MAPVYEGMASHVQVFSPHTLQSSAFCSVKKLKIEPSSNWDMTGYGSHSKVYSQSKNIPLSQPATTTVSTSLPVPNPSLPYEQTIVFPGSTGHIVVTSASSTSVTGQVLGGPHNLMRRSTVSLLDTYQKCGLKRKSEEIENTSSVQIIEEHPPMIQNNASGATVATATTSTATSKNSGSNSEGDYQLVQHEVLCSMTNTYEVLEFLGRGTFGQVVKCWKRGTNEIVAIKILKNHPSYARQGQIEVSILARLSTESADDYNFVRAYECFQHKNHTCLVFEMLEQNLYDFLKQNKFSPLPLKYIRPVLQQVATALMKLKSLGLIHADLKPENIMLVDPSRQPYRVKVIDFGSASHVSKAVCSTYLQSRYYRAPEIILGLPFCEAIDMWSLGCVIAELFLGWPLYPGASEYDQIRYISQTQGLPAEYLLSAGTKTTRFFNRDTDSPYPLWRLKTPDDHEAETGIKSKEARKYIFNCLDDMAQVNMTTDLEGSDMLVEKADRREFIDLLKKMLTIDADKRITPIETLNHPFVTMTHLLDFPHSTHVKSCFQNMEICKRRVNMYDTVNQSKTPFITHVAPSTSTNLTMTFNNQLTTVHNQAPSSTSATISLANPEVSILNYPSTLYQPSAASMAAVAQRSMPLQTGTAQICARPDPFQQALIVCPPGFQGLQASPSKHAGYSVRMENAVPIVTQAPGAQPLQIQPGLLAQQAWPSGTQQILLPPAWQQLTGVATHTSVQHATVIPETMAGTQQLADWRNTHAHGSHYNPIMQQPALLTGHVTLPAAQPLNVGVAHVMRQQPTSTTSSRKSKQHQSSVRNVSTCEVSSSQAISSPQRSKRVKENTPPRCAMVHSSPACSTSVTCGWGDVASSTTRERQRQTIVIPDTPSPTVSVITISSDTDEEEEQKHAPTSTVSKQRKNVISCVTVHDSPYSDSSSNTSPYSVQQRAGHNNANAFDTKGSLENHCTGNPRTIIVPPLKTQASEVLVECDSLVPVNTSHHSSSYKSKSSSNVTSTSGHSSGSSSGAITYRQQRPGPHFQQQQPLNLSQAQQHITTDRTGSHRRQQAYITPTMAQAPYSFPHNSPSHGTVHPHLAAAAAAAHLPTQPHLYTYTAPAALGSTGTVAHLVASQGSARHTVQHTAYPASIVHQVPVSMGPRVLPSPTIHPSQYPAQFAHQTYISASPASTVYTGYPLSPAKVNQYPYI

[5] = molecular target: Mitogen-activated protein kinase 8 (Homo sapiens) (UniProt P45983); assay: Inhibition of JNK1 at 1 uM relative to control
[6] = molecular target: Rho-associated protein kinase 2 (Homo sapiens) (UniProt O75116); assay: Inhibition of ROCK2 at 1 uM relative to control
[7] = molecular target: T1, Mitogen-activated protein kinase 15 (Homo sapiens) (UniProt Q8TD08); assay: Inhibition of ERK8 at 1 uM relative to control
T1 sequence (whole entry): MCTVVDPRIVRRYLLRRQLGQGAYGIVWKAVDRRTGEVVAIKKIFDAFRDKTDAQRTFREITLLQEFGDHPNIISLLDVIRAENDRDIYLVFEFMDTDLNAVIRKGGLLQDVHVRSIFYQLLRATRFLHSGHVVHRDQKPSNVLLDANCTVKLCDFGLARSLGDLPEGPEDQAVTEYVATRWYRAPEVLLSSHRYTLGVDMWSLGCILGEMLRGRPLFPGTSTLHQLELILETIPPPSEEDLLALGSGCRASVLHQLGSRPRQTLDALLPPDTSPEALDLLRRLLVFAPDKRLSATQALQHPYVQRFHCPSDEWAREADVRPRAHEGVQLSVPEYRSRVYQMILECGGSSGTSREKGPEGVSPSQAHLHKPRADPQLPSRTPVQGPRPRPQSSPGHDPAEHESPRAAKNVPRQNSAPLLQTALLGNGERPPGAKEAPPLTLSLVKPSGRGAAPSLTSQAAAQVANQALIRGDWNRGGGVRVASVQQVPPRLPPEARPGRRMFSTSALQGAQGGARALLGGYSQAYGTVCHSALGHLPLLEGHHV

[8] = molecular target: Mitogen-activated protein kinase 9 (Homo sapiens) (UniProt P45984); assay: Inhibition of JNK2 at 1 uM relative to control
Chain of Mitogen-activated protein kinase 9 (Homo sapiens) (P45984 whole entry, looked up): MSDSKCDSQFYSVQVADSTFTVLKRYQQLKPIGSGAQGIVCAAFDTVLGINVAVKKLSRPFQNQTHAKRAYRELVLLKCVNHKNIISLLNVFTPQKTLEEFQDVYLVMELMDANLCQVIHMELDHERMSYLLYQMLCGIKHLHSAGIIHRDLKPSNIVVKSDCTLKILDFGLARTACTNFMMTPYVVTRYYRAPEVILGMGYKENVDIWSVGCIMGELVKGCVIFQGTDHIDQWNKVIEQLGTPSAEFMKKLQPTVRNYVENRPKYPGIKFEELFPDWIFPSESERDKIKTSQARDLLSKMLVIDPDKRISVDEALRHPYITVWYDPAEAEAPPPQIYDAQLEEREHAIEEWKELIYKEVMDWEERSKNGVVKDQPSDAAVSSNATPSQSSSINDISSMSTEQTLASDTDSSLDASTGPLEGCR

[9] = molecular target: T2, Inhibitor of nuclear factor kappa-B kinase subunit beta (Homo sapiens) (UniProt O14920); assay: Inhibition of IKK-beta at 1 uM relative to control
T2 sequence (whole entry): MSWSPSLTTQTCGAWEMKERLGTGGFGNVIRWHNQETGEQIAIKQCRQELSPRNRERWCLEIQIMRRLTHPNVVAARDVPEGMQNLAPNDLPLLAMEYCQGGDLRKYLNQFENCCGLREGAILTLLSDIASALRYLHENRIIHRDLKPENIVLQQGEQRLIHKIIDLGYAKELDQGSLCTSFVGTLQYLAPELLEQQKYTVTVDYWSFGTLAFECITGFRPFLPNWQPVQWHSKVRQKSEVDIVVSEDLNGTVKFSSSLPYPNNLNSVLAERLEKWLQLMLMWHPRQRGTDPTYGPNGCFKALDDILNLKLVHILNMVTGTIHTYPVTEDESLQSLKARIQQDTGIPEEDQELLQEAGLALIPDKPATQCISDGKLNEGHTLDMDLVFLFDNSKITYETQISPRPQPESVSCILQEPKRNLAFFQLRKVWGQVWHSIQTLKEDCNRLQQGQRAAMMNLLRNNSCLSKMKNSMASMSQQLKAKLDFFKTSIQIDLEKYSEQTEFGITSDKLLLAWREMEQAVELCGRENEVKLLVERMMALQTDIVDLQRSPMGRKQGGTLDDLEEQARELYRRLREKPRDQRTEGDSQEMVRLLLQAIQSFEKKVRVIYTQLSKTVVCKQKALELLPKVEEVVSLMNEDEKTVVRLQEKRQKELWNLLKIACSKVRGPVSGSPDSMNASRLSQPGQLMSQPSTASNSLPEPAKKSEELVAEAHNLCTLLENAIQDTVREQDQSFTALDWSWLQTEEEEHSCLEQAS

[10] = Inhibition of PKA at 1 uM relative to control
[11] = molecular target: Ribosomal protein S6 kinase alpha-1 (Homo sapiens) (UniProt Q15418); assay: Inhibition of RSK1 at 1 uM relative to control
[12] = molecular target: Homeodomain-interacting protein kinase 3 (Homo sapiens) (UniProt Q9H422); assay: Inhibition of HIPK3 at 1 uM relative to control
[13] = Inhibition of p38S at 1 uM relative to control
[14] = molecular target: Dual specificity mitogen-activated protein kinase kinase 1 (Homo sapiens) (UniProt Q02750); assay: Inhibition of MKK1 at 1 uM relative to control
[15] = molecular target: Serine/threonine-protein kinase Chk2 (Homo sapiens) (UniProt O96017); assay: Inhibition of CHK2 at 1 uM relative to control
[16] = molecular target: Maternal embryonic leucine zipper kinase (Homo sapiens) (UniProt Q14680); assay: Inhibition of MELK at 1 uM relative to control
[17] = Growth inhibition of human WM266.4 cells expressing BRAF V600E mutant after 5 days by SRB assay; assay type: functional; settings: WM 266-4, 120 h
Method in brief: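 WM266.4 human melanoma cells, which are driven by mutant BRAF, were assayed for proliferation by sulforhodamine B (SRB) staining; the value is a GI50.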

[18] = molecular target: T3, Serine/threonine-protein kinase Nek2 (Homo sapiens) (UniProt P51955); assay: Inhibition of NEK2a at 1 uM relative to control
T3 sequence (whole entry): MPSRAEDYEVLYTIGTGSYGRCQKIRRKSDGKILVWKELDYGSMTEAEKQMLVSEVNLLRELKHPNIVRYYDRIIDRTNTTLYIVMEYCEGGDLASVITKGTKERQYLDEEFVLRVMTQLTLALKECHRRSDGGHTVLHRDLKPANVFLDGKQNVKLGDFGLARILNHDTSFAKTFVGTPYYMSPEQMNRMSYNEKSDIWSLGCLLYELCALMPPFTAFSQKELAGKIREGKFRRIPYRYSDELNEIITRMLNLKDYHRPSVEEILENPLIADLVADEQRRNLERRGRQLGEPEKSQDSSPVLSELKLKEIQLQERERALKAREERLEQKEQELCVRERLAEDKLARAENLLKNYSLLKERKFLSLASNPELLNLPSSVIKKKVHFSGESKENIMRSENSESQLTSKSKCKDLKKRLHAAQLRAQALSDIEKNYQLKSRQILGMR

[19] = molecular target: Mitogen-activated protein kinase 1 (Homo sapiens) (UniProt P28482); assay: Inhibition of ERK2 at 1 uM relative to control
[20] = molecular target: Serine/threonine-protein kinase pim-1 (Homo sapiens) (UniProt P11309); assay: Inhibition of PIM1 at 1 uM relative to control
Chain of Serine/threonine-protein kinase pim-1 (Homo sapiens) (P11309 whole entry, looked up): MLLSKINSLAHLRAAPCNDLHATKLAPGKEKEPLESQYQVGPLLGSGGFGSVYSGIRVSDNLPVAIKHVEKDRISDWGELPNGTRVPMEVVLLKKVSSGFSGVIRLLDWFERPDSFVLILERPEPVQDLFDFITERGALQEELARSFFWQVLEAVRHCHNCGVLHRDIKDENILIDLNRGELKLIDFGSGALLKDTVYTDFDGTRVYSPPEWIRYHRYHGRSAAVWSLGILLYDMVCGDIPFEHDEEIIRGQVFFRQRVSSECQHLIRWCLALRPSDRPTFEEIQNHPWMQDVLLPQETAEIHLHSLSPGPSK

[21] = molecular target: Mitogen-activated protein kinase 3 (Homo sapiens) (UniProt P27361); assay: Inhibition of ERK1 at 1 uM relative to control
Chain of Mitogen-activated protein kinase 3 (Homo sapiens) (P27361 whole entry): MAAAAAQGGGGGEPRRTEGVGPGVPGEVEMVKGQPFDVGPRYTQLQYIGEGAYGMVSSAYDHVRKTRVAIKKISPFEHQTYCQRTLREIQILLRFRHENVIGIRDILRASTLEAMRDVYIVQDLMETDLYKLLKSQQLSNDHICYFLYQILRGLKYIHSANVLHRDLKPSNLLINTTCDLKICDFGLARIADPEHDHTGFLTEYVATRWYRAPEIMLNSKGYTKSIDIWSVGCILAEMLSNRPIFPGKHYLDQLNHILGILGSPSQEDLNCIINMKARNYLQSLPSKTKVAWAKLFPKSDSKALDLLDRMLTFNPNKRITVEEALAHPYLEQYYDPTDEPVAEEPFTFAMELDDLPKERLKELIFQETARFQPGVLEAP

residual activity [1] [%]	residual activity [2] [%]	residual activity [3] [%]	residual activity [4] [%]	residual activity [5] [%]	residual activity [6] [%]	residual activity [8] [%]	residual activity [9] [%]	residual activity [10] [%]	residual activity [11] [%]	residual activity [12] [%]	residual activity [13] [%]	residual activity [14] [%]	residual activity [15] [%]	residual activity [16] [%]	residual activity [18] [%]	residual activity [19] [%]	residual activity [20] [%]	Structure (SMILES)	residual activity [7] [%]	GI50 [17] [nM]	other results
75	< 25	75	75	75	75	< 25	75	75	75	100	50	75	75	75	75	75	75	CC(C)(C)c1cccc(NC(=O)Nc2ccc(Oc3ccnc4[nH]c(=O)[nH]c34)c3ccccc23)c1	< 25	3900	residual activity [21]: 100%
100	< 25	100	100	75	75	50	100	75	75	100	75	100	100	100	100	100	75	O=C(Nc1cc(C(F)(F)F)ccc1F)Nc1ccc(Oc2ccnc3[nH]c(=O)[nH]c23)c2ccccc12	100	290	residual activity [21]: 100%
100	< 25	100	75	100	75	100	100	100	100	100	50	100	100	100	100	100	100	CSc1cc(Oc2ccnc3[nH]c(=O)[nH]c23)ccc1NC(=O)Nc1cccc(C(F)(F)F)c1	100	1060	residual activity [21]: 100%
